Laboratory results published in ChEMBL document CHEMBL1153915, “[18F]FEAC and [18F]FEDAC: Two novel positron emission tomography ligands for peripheral-type benzodiazepine receptor in the brain” (Bioorg Med Chem Lett, 2009).

Experiments:
[1] = Displacement of [11C]flumazenil from CBR receptor in rat brain membrane; type: cell membranes
Outline: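 Competition against [11C]flumazenil binding in rat brain homogenate; Ki derived; mean ± SD from duplicate homogenates.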

Translocator protein [2] = biological target: T1, Translocator protein (Rattus norvegicus, UniProt P16257); experiment: Displacement of [11C]DAA1106 from PBR receptor in rat brain membrane; type: cell membranes
T1 sequence (P16257 whole entry, looked up): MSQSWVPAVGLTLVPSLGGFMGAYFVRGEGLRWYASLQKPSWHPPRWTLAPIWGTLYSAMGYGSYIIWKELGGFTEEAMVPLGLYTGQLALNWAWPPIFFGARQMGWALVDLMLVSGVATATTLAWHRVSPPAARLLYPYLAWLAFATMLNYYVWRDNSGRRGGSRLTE

[3] = Distribution coefficient, log D in octanol/phosphate buffer at pH 7.4 by shaking flask method; type: physicochemical
Translocator protein [4] = biological target: T1, Translocator protein; experiment: Displacement of [11C]PK11195 from PBR receptor in rat brain membrane; type: cell membranes
Striatum [5] = experiment: Drug uptake in non-lesioned Sprague-Dawley rat striatum assessed as standardized uptake value; type: ADME, tissue-based; details: in vivo
Outline: (§1)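 Dynamic small-animal PET of [18F]-labelled ligand in neuroinflammatory rats (n = 4). Striatal time-activity curves are expressed as SUV = (radioactivity per cm3 tissue / injected radioactivity) × g body weight, as mean ± SD.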

Striatum [6] = experiment: Drug uptake in kainic acid-lesioned Sprague-Dawley rat striatum assessed as standardized uptake value; type: ADME, tissue-based; details: in vivo; outline: as §1
Striatum [7] = experiment: Ratio of drug uptake in kainic acid-lesioned to non-lesioned Sprague-Dawley rat striatum after 10 to 20 mins; type: ADME, tissue-based; details: in vivo
Outline: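 From small-animal PET time-activity curves in neuroinflammatory rats (n = 4), the radioactivity in the lesioned striatum is divided by that in the non-lesioned striatum over the scan, and the maximum ratio is taken.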

Row | SMILES | Ki [1] | Ki (Translocator protein [2]) | logD [3] | Ki (Translocator protein [4]) | SUV (Striatum [5]) | SUV (Striatum [6]) | Ratio (Striatum [7])
1 | CN(Cc1ccccc1)C(=O)Cn1c(=O)n(CCF)c2cnc(-c3ccccc3)nc21 | 8400 nM | – | 3.2 | 1.34 nM | – | – | –
2 | CCN(Cc1ccccc1)C(=O)Cn1c(=O)n(CC[18F])c2cnc(-c3ccccc3)nc21 | – | – | – | – | 0.8 | 1.2 | 2.5
3 | CCN(Cc1ccccc1)C(=O)Cn1c(=O)n(C)c2cnc(-c3ccccc3)nc21 | > 8400 nM | – | 3.3 | 0.2 nM | – | – | –
4 | CCN(Cc1ccccc1)C(=O)Cn1c(=O)n(CCF)c2cnc(-c3ccccc3)nc21 | > 8400 nM | – | 3.6 | 0.49 nM | – | – | –
5 | CCC(C)N(C)C(=O)c1cc2ccccc2c(-c2ccccc2Cl)n1 (stereo not given) [PK-11195] | > 8400 nM | – | 3.7 | – | – | – | –

More lines, now with the values ahead:

Row | Ki [1] | Ki (Translocator protein [2]) | logD [3] | Ki (Translocator protein [4]) | SUV (Striatum [5]) | SUV (Striatum [6]) | Ratio (Striatum [7]) | SMILES
6 | > 1000 nM | 0.08 nM | 3.8 | – | – | – | – | COc1ccc(OCCF)c(CN(C(C)=O)c2cc(F)ccc2Oc2ccccc2)c1
7 | > 8400 nM | – | 3.1 | 0.51 nM | – | – | – | Cn1c(=O)n(CC(=O)N(CCF)Cc2ccccc2)c2nc(-c3ccccc3)ncc21
8 | – | – | – | – | 1.3 | 1.5 | – | COc1ccc(OCC[18F])c(CN(C(C)=O)c2cc(F)ccc2Oc2ccccc2)c1
9 | – | – | – | – | 0.9 | 1.6 | 2.5 | CN(Cc1ccccc1)C(=O)Cn1c(=O)n(CC[18F])c2cnc(-c3ccccc3)nc21
